Source: PubChem
hERG protect – hERG (human) protection from proarrhythmic block | Q12809 | AID 1511 | activation (rescue from dofetilide block), less the hit threshold, % at 10 µM | CHO-hERG, FluxOR thallium flux, dofetilide IC70 present | hit rate 0.51% among 310,000;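 active = activation above the mean of controls blocked by dofetilide plus 5 SD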;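 also: thallium influx through hERG after potassium depolarization seen as dye fluorescence rise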
Kir21 block – Kir2.1 (mouse) channel inhibition; B-score at 10 µM; P35561; HEK293-Kir2.1, FluxOR thallium flux fluorescence; active compounds read low; hit rate 0.85% among 310,000;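 active = fluorescence ratio B-score at or below minus 3 SD of library scores, with starting-brightness B-score within 2 SD, cut at about -4.2 in these data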;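 also: channel flux triggered by added potassium and thallium sulfate stimulus; B-score of peak minus minimum fluorescence over baseline after thallium stimulus; more negative B-score means stronger Kir2.1 block with less thallium influx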
KCNK9 inh – blocks the human KCNK9 two-pore domain potassium channel; AID 488922; B-score at 10 µM; HEK293 KCNK9, FluxOR thallium flux fluorescence; active compounds read low; Q9NPC2; hit rate 1.2% among 310,000;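 active = ratio B-score over 3 SD below the library mean, with starting fluorescence within 5 SD of its mean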;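 also: negative B-score means less thallium flux so channel inhibition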
Target sequence (Q9NPC2 whole entry, looked up, the tested form may be a part): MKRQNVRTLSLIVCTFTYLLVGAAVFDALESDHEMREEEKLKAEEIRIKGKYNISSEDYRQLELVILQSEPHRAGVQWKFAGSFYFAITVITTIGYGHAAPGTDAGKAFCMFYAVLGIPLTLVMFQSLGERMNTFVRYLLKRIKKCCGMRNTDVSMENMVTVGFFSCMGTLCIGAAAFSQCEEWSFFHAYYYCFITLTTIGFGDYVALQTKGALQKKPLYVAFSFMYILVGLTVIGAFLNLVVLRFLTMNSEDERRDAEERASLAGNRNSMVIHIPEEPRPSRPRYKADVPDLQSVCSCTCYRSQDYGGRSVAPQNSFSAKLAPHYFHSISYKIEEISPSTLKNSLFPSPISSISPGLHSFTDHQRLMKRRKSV
KCNK3 block – human KCNK3 channel inhibition, primary screen. O14649. CHO-KCNK3 thallium flux, FluxOR fluorescence; active compounds read low. B-score at 10 µM. hit rate 0.84% among 340,000;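 active = B-score under library mean minus 4 SD, starting fluorescence ratio at most library mean plus 5 SD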;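 also: more negative B-score means stronger inhibition of thallium flux through KCNK3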
Target sequence (O14649 whole entry, looked up): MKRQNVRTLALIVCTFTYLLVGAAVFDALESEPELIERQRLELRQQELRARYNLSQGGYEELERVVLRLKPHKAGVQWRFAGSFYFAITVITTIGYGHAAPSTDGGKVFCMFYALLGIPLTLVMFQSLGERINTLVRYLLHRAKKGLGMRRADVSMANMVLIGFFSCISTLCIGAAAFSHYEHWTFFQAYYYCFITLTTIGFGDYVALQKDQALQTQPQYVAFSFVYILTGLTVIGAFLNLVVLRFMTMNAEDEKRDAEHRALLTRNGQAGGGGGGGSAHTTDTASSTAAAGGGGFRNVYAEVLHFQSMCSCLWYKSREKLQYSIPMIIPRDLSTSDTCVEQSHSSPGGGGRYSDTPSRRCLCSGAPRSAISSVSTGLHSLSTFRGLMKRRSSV
KCNQ1 pot – potentiates or activates the human KCNQ1 potassium channel; P51787; CHO-K1 KCNQ1, thallium flux FluxOR fluorescence; active compounds read high; B-score at 10 µM; hit rate 0.35% among 310,000;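 active = fluorescence ratio B-score, a plate-corrected score, at least three library SD, with initial intensity B-score within 5 SD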
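Doses: Single concentration per compound, DMSO matched to controls | Test system: KCNQ1-transfected CHO-K1 cells | Timing: 90 min dye loading and 20 min compound exposure, both at room temperature | Measured by: Kinetic FluxOR thallium fluorescence, 10-s 1-Hz baseline, 110-s post-stimulus read | Medium: Assay buffer with matched DMSO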
KCNQ1 inh – inhibitors of human KCNQ1 potassium channel. P51787. CHO-K1 KCNQ1, FluxOR thallium flux fluorescence; active compounds read high. B-score at 10 µM. AID 2642. hit rate 1.3% among 310,000;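 active = compounds whose thallium flux B-score, printed positive for inhibition, exceeds three library SD while starting fluorescence stays within three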;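 also: channel opened by potassium depolarization with thallium stimulus after 20 min compound exposure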
KCNQ1 inh valid – human KCNQ1 channel inhibition, validation assay | shares compounds with KCNQ1 inh | KCNQ1 cell line, FluxOR thallium flux fluorescence | inhibition, % at 10 µM | hit rate 93% among 1,600;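 active = primary screen active, with duplicate mean exceeding buffer control mean plus 3 SD of buffer wells, cut at about 28% in these data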;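 also: 0% = buffer control ratio and 100% = XE991 inhibitor control ratio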
CHO KCNQ1 ctr – counter-screen for KCNQ1 inhibitors: effect in parental CHO cells | shares compounds with KCNQ1 inh | parental CHO-K1, FluxOR thallium flux fluorescence ratio; active compounds read low; zero means no signal rise above baseline | fluorescence ratio (Tl flux) at 10 µM | hit rate 21% among 1,600 | AID 588366;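 active = mean of duplicate thallium-flux fluorescence ratios in parental host cells more than 5 SD below the buffer control mean, cut at about 0.38 in these data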;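 also: ratio is peak minus minimum fluorescence divided by baseline fluorescence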
KCNQ1 ephys val – blocks human KCNQ1 current in automated patch clamp | calls only at 10 µM | AID 624120 | shares compounds with KCNQ1 inh | KCNQ1-CHO cells | hit rate 20% among 490;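 active = KCNQ1 current drop exceeding 3 SD of negative control wells, seen in both duplicate runs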;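 also: steady state current during a 2 s step from -80 to +40 mV; negative values mean current inhibition and positive values mean potentiation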
KCNQ2 inh – selectivity of KCNQ1 inhibitors: inhibition of rat KCNQ2 channel; KCNQ2 cells, FluxOR thallium flux fluorescence; AID 651746; inhibition, % at 10 µM; shares compounds with KCNQ1 inh; hit rate 71% among 1,600;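 active = mean percent inhibition of the KCNQ2 thallium signal more than 5 SD above the buffer-only control wells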;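 also: KCNQ2 expressed in CHO cells; 0% = buffer control wells and 100% = XE-991 inhibitor control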
KCNQ1 KCNE1 spec – human KCNQ1/KCNE1 inhibition in KCNQ1 specificity screen. KCNQ1/KCNE1 cells, FluxOR thallium flux fluorescence. AID 652147. hit rate 77% among 1,600. shares compounds with KCNQ1 inh. inhibition, % at 10 µM;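 active = mean percent inhibition of duplicate wells above the buffer-only control mean plus 3 SD of those controls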;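 also: 0% = buffer only wells and 100% = XE-991 inhibitor control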
* hit, by the source's call; i = inactive; . = no result given; + = active, no number. Only some compounds are listed: those with a hit (about 3.8% of all), similar ones and a draw of the others.

SMILES | hERG protect | Kir21 block | KCNK9 inh | KCNK3 block | KCNQ1 pot | KCNQ1 inh | KCNQ1 inh valid | CHO KCNQ1 ctr | KCNQ2 inh | KCNQ1 KCNE1 spec | others
c1ccc(-c2nc(NCCCn3ccnc3)c3oc4ccccc4c3n2)cc1 | -33.1 | -4.4 | i | i | i | i | . | . | . | .
CSc1nc(Cl)c(Cc2ccc(OCC(C)C)cc2)c(N2CCOCC2)n1 | -7.8 | -1.65 | i | i | i | 8* | 110.5* | 0.4 | 103.0%* | 136.0%* | KCNQ1 ephys val=i
CCOc1ccc(S(=O)(=O)NCCC(=O)OCC(=O)c2ccc(NC(C)=O)cc2)cc1 | -14.9 | 2.66 | i | i | i | i | . | . | . | .
CC(=O)N1c2ccc(S(=O)(=O)NCCC(=O)Nc3ccc(OC(F)(F)F)cc3)cc2CC1C (configuration not stated) | -16.9 | 0.79 | i | i | i | i | . | . | . | .
CCOc1ccc(C(=O)NCC(=O)OCc2nnc(-c3ccccc3)o2)cc1OCC | . | . | . | i | . | . | . | . | . | .
Cc1cccc(Cn2nc(C(C)(C)C)cc2C(=O)Nc2ccc(F)cc2)c1 | -17.9 | -0.9 | i | i | i | 12* | 175.0* | 0.22* | 144.0%* | +
O=C(Cn1ccc(C(F)(F)F)n1)N=Nc1c(O)[nH]c2ccc(Br)cc12 | -17.8 | 0.29 | i | i | i | i | . | . | . | .
O=C(Nc1ccc(Oc2ccc3ccccc3c2)cc1)c1ccco1 | -22.9 | 0.83 | i | i | i | 14* | 150.5* | 0.354* | i | 186.0%*
S=C(NCCSCc1ccc(Cl)cc1Cl)Nc1ccccc1 | -10.4 | 0.09 | i | i | i | 6* | 47.5* | 0.41 | 111.3%* | 35.5%*
O=C(CN1CCN(c2cccc(C(F)(F)F)c2)CC1)N(C1CC1)C1CCS(=O)(=O)C1 (configuration not stated) | . | . | . | i | . | . | . | . | . | .
Cc1c(OCC(=O)N2CCN(c3ccccc3)CC2)ccc2c3c(c(=O)oc12)CCCC3 | -5.8 | -1.4 | i | i | i | i | . | . | . | .
O=C(NC1CCCCC1)C(c1ccncc1)N(Cc1ccc2c(c1)OCO2)C(=O)c1cnsn1 (configuration not stated) | -6.6 | 1.74 | i | i | i | 7* | 65.0* | 0.441 | i | 72.5%*
CC1CCc2c(sc3nc(C(C)(C)C)nc(N4CCN(C(=O)CCl)CC4)c23)C1 (configuration not stated) | -4.8 | -1.11 | i | i | i | 11* | 109.5* | 0.408 | 128.0%* | 156.0%* | KCNQ1 ephys val=i
Cc1ccc2nc3sc(C(=O)Nc4ccc(N5CCOCC5)cc4)c(N)c3cc2c1 | -1.5 | 0.17 | i | . | i | i | . | . | . | .
COc1ccc(C(=O)C2CCCN(Cc3cccn3-c3ccc(Cl)cn3)C2)c(OC)c1 (configuration not stated) | -21.8 | -2.27 | i | i | i | 11* | 81.5* | 0.493 | 85.0%* | i
CSc1ccc(/C=C/C(=O)OCC(=O)c2ccc[nH]2)cc1 | . | . | . | i | . | . | . | . | . | .
O=C(Nc1ccc(Br)cc1)c1ccc(F)c(S(=O)(=O)NCc2cccs2)c1 | -18.0 | -0.16 | i | i | i | 7* | 140.5* | 0.519 | 92.3%* | 130.0%*
CCOC(=O)Nc1ccc2c(c1)N(C(=O)CN1CCN(C)CC1)c1ccccc1S2 | -9.0 | 1.2 | i | i | i | 9* | 0.0 | 0.453 | i | 57.0%*
O=C1/C(=C\c2cc([N+](=O)[O-])ccc2O)SC(=S)N1Cc1ccc(Cl)cc1 | -31.1 | -12.4 | i | i | i | 17* | 165.0* | 0.22* | i | i
COc1ccccc1CCC(=O)Nc1cc(S(=O)(=O)N2CCOCC2)ccc1N1CCCC1 | -14.9 | 0.42 | i | i | i | i | . | . | . | .
O=C(CCN1C(=O)[C@@H]2Cc3ccccc3CN2C1=O)NCc1ccccc1Cl | -8.4 | -1.01 | i | i | i | i | . | . | . | .
c1ccc(CCNc2ccnc3cc4ccccc4cc23)cc1 | -39.5 | -7.17* | -7.34* | i | i | 10* | 129.5* | 0.377* | 81.3%* | 118.0%*
CC1(C)C=Cc2c(ccc3c2OC[C@H](c2ccc(O)cc2O)C3)O1 | . | . | . | i | . | . | . | . | . | .
O=S(=O)(c1cccc(NC(=S)Nc2ccc(Br)cc2Cl)c1)N1CCOCC1 | -10.4 | -1.03 | i | i | i | 9* | 0.0 | 0.562 | i | i
CC[C@@H]1CC=C[C@H]2[C@H]1C(=O)N(Cc1ccccc1)[C@H]2c1ccoc1 | -28.9 | -3.65 | i | i | i | 9* | 78.0* | 0.377* | 103.7%* | 114.5%*
SMILES | hERG protect | Kir21 block | KCNK9 inh | KCNK3 block | KCNQ1 pot | KCNQ1 inh | KCNQ1 inh valid | CHO KCNQ1 ctr | KCNQ2 inh | KCNQ1 KCNE1 spec | others
CCCc1cc(C(=O)N2CCC(n3nccc3NC(=O)c3ccc(OC)cc3)CC2)no1 | -3.7 | -0.42 | i | i | i | i | . | . | . | .
CCc1ccc(C(C)NC(=S)NC2CCCCC2)cc1 (configuration not stated) | -3.4 | -1.01 | i | i | i | i | . | . | . | .
S=C(NCCSCc1ccc(Cl)c(Cl)c1)Nc1ccccc1 | -7.4 | 0.66 | i | i | i | 11* | 76.5* | 0.395 | 79.7%* | 65.0%*
COc1ccccc1C(CC(=O)Nc1ccc(Cl)cc1)c1ccc(OC(C)C)cc1 (configuration not stated) | -5.8 | -1.25 | i | i | i | i | . | . | . | .
O=C(NC1CCSc2ccccc21)c1cccc(Br)c1 (configuration not stated) | -6.5 | -0.14 | i | i | i | 7* | 31.5* | 0.551 | 82.7%* | 33.5%*
C/C=C/c1ccc(OCC(=O)Nc2cc(Cl)ccc2-n2cncn2)c(OC)c1 | -12.0 | 0.07 | i | i | i | i | . | . | . | .
Cc1cc(C)cc(N(CC(=O)NC2CCC(C)CC2)S(=O)(=O)c2c(C)[nH]c(=O)[nH]c2=O)c1 (configuration not stated) | -7.6 | 2.96 | i | i | i | i | . | . | . | .
Cc1cccnc1NC(=O)CN1C(=O)COc2ccc(Cl)cc21 | -3.0 | -0.98 | i | i | i | i | . | . | . | .
COc1ccc(Cl)cc1NC(=S)NCCc1ccc(F)cc1 | -12.2 | -4.64* | i | i | i | 6* | 64.0* | 0.491 | 114.0%* | 50.5%*
